Assay outcomes from PubChem BioAssay.
Hits are enriched below; roughly 2.9% of the tested compounds scored in any of these assays.
Mot1-301 SUMO = blocks SUMOylation pathway, rescuing yeast Mot1-301 growth; S. cerevisiae Mot1-301 growth rescue, ATP luminescence, 38.5C; percent above DMSO median, 100 means doubled; growth rescue, % at 18.8 µM; 320,000 tested, 1% active; AID 2716;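 active = every valid replicate shows activation above 250% relative to neutral control wells; inactive = the rest, any valid replicate at or below 250%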;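 note: OY570 slx delta 5 strain wells were the positive control but not used for scaling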
FID counter = fluorescent intercalator displacement, NS3 helicase counter-screen | 290,000 tested, 0.17% active | DNA fluorescent intercalator displacement, fluorescence | inhibition, % at 7.9 µM; in the data active = inhibition above about 37%;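 note: 0% = vehicle and 100% = reference compound; higher means more ethidium bromide displaced from hairpin DNA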
IMP-1 inh = blocks Pseudomonas aeruginosa IMP-1 metallo-beta-lactamase; purified IMP-1, nitrocefin hydrolysis, epi-absorbance fluorescence; inhibition, % at 5.6 µM; 290,000 tested, 0.45% active; AID 1556;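 active = inhibition above the mean plus 3 SD of all compounds in the same screening run, cut at about 4.5% in these data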;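 note: 0% = IMP-1 with DMSO and 100% = DMSO wells lacking enzyme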
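System: purified IMP-1 / Input: IMP-1 dispensed at 0.2 nM / Medium: 50 mM HEPES pH 7.1, 50 µM ZnSO4, 0.05% Brij 35 / Timing: 15 min enzyme–compound preincubation, then 25 min nitrocefin reaction, 25 °C / Technique: plate fluorescence quenching by hydrolysis product, ex 480/em 530 nm / Repeats: singlicate testing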
SUMO HTRF inh = inhibitors of human SUMOylation (UBC9); inhibition, % at 35 µM; P63279; HTRF SUMOylation assay, SAE1/SAE2 + UBC9, in vitro; 290,000 tested, 0.36% active; in the data active = inhibition above about 50%, passing the limit was not always enough
Target sequence (P63279 whole entry, looked up): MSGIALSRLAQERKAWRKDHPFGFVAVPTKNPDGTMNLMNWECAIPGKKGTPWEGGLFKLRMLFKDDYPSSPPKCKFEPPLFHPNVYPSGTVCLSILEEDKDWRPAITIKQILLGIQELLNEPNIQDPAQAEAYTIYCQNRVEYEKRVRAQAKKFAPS
NALP1 inh = blocks the NALP1 inflammasome reconstituted in yeast; S. cerevisiae NALP1/ASC/caspase-1 growth, X-gal OD620, 72 h; 280,000 tested, 0.61% active; inhibition, % at 10 µM; in the data active = inhibition mostly above about 24%, no sharp cut-off; inactive = mostly below about 32%
VIM-2 inhibitor = blocks Pseudomonas aeruginosa VIM-2 metallo-beta-lactamase. purified VIM-2, nitrocefin hydrolysis, epi-absorbance fluorescence. 290,000 tested, 0.89% active. inhibition, % at 5.6 µM. AID 1527;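 active = inhibition above the mean of all tested compounds plus 3 SD, cutoff set per screening run, cut at about 7.5% in these data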;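 note: red hydrolysis product quenches plate fluorescence so inhibitors raise well fluorescence; 0% = enzyme with DMSO and 100% = DMSO without enzyme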
The depositor's hits bear a star.

`CC1(C)OC(=O)C(=Cc2ccc(-c3ccc(S(N)(=O)=O)cc3)o2)C(=O)O1` gave Mot1-301 SUMO 15.9, FID counter -10.7, IMP-1 inh 34.3*, SUMO HTRF inh 17.2, NALP1 inh 11.0 and VIM-2 inhibitor 1.1.
For CCn1c(=S)sc2c(=O)n(CC(=O)NCCCc3ccccc3)c(C)nc21 the results were Mot1-301 SUMO -5.2, FID counter -4.3, IMP-1 inh 11.9*, SUMO HTRF inh -1.8, NALP1 inh 28.1 and VIM-2 inhibitor -5.2.
For O=C(NN=Cc1c(F)c(F)c(F)c(F)c1F)c1ccc(NS(=O)(=O)c2cccs2)cc1 the results were Mot1-301 SUMO -9.5.
`COc1ccc(NC(=O)c2oc3ccccc3c2NC(=O)C2CC2)cc1OC` gave Mot1-301 SUMO -0.5, FID counter -20.7, IMP-1 inh 0.0, SUMO HTRF inh 5.1, NALP1 inh 28.6 and VIM-2 inhibitor 9.0*.
`O=C(O)c1cc(-c2ccc(/C=N/N3C(=O)C4C5C=CC(C6CC56)C4C3=O)o2)ccc1Cl` (stereo not drawn) gave Mot1-301 SUMO 295.3, FID counter -25.9, IMP-1 inh 0.9, SUMO HTRF inh 26.0, NALP1 inh 23.5 and VIM-2 inhibitor 3.6.
For NC(=O)C1CCN(C2=C(NS(=O)(=O)c3ccccc3)C(=O)c3ccccc3C2=O)CC1 the results were Mot1-301 SUMO -13.8, FID counter 0.2, IMP-1 inh 0.2, SUMO HTRF inh 76.3, NALP1 inh -2.6 and VIM-2 inhibitor 8.8*.
For CCN1CCN(c2ccc(NC(=O)c3ccc4c(c3)OCO4)cc2)CC1 the results were Mot1-301 SUMO -2.1, FID counter 4.0, IMP-1 inh -4.7, SUMO HTRF inh -6.6, NALP1 inh 31.7 and VIM-2 inhibitor 9.3*.
`CN(C)S(=O)(=O)c1cc(NC(=O)c2ccc(-n3ccnc3)c([N+](=O)[O-])c2)ccc1Cl` gave Mot1-301 SUMO -13.7, FID counter -5.0, IMP-1 inh -2.9, SUMO HTRF inh 6.4, NALP1 inh 14.6 and VIM-2 inhibitor 8.0*.
For CCC(Sc1ccccn1)C(=O)Nc1cccc([N+](=O)[O-])c1 (stereo not drawn) the results were Mot1-301 SUMO 4.0, FID counter 7.7, IMP-1 inh -2.1, SUMO HTRF inh 6.4, NALP1 inh -1.9 and VIM-2 inhibitor -2.2.
For Cn1nnnc1SCc1cccc(CSc2nnnn2C)n1 the results were Mot1-301 SUMO 82.6, FID counter -2.5, IMP-1 inh 5.3*, SUMO HTRF inh -7.1, NALP1 inh -20.1 and VIM-2 inhibitor -0.3.
`COc1ccc(NC(=O)CN2C(=O)NC(C)(c3ccccc3)C2=O)cc1Cl` (stereo not drawn) gave Mot1-301 SUMO -12.6, FID counter -4.1, IMP-1 inh -1.1, SUMO HTRF inh 6.4, NALP1 inh 0.8 and VIM-2 inhibitor -2.9.
`CCOc1ccc(C2=Nn3c(nnc3-c3ccccn3)SC2)cc1` gave Mot1-301 SUMO -3.9, FID counter -14.7, IMP-1 inh -1.6, SUMO HTRF inh -5.0, NALP1 inh 25.6 and VIM-2 inhibitor 7.7*.
Screening Cc1ccc2c(CC(=O)Nc3ccc(N4CCN(C)CC4)cc3C)coc2c1 returned Mot1-301 SUMO -3.5, FID counter 8.5, IMP-1 inh 7.0*, SUMO HTRF inh 12.9, NALP1 inh 26.2 and VIM-2 inhibitor -2.9.
`O=S(Cc1ccc(Cl)cc1)c1ncc(CO)n1Cc1ccccc1` (stereo not drawn) gave Mot1-301 SUMO -2.6, FID counter -15.4, IMP-1 inh -1.1, SUMO HTRF inh 10.1, NALP1 inh 7.0 and VIM-2 inhibitor -1.6.
Screening CCc1cc2c(NCC(=O)O)ncnc2s1 returned Mot1-301 SUMO -15.3, FID counter -5.2, IMP-1 inh -4.5, SUMO HTRF inh 13.4, NALP1 inh 39.4* and VIM-2 inhibitor -2.5.
O=C(CCCN1C(=O)c2ccccc2C1=O)OC1CSCC1NC(=O)c1ccccc1 (stereo not drawn) was read as Mot1-301 SUMO 298.6*, FID counter -6.6, IMP-1 inh -1.5, SUMO HTRF inh -12.0, NALP1 inh 3.2 and VIM-2 inhibitor -2.0.
For O=C(Nc1ccccc1)C(c1ccccc1)c1ccccc1 the results were Mot1-301 SUMO 168.8, FID counter -3.1, IMP-1 inh 0.0, SUMO HTRF inh -10.6, NALP1 inh 12.6 and VIM-2 inhibitor -2.8.
Screening Cc1cc(C)cc(NC(=S)Nc2cccc3cnccc23)c1 returned FID counter 2.7, IMP-1 inh -1.9, SUMO HTRF inh 94.1, NALP1 inh 0.2 and VIM-2 inhibitor -0.7.
For O=C(CN1C(=O)/C(=C\c2ccco2)SC1=S)Nc1ccc(O)cc1C(=O)O the results were Mot1-301 SUMO 10.8, FID counter 16.6, IMP-1 inh 3.7, SUMO HTRF inh 82.5*, NALP1 inh 25.4 and VIM-2 inhibitor -0.8.
For Cc1cccc(C)c1NC(=O)Cn1nnnc1N the results were Mot1-301 SUMO -14.3, FID counter 1.1, IMP-1 inh -2.7, SUMO HTRF inh -2.3, NALP1 inh -5.9 and VIM-2 inhibitor -3.6.
For COc1cccc(/C=N/NC(=O)c2cnn(-c3ccccc3)c2N)c1 the results were Mot1-301 SUMO 149.1, FID counter -12.6, IMP-1 inh -2.1, SUMO HTRF inh 13.1 and VIM-2 inhibitor -2.5.
Screening CSc1ccc(CN2CCC(N3CC(C)OC(C)C3)CC2)cc1 (stereo not drawn) returned Mot1-301 SUMO 284.6*, FID counter 4.9, IMP-1 inh 0.9, SUMO HTRF inh 16.8, NALP1 inh 19.3 and VIM-2 inhibitor -0.8.
Screening COc1ccc(NC(=O)COC(=O)Cc2ccccc2[N+](=O)[O-])cc1OC returned Mot1-301 SUMO 25.3, FID counter -2.1, IMP-1 inh -2.0, SUMO HTRF inh -0.5, NALP1 inh 12.7 and VIM-2 inhibitor -0.8.
For C#CCOCCOCCOCCNc1nc(N2CCN(C(=O)[C@H](CCCCN)n3cc([C@@H](N)CO)nn3)CC2)nc(N2CCN(C(=O)[C@H](Cc3cc4ccccc4[nH]3)n3cc([C@@H](N)CC(C)C)nn3)CC2)n1 the results were Mot1-301 SUMO -8.5, FID counter 48.9*, IMP-1 inh -2.2, SUMO HTRF inh 5.1, NALP1 inh 19.5 and VIM-2 inhibitor -0.2.
For CC(=O)N(Cc1ccccc1)c1nc(-c2ccccc2)cs1 the results were Mot1-301 SUMO 9.9, FID counter -9.6, IMP-1 inh -2.6, SUMO HTRF inh -4.2, NALP1 inh 11.9 and VIM-2 inhibitor -1.1.
`Cc1cc(=O)oc2cc(OCC(=O)NCc3ccco3)ccc12` gave Mot1-301 SUMO -14.9, FID counter 94.5*, IMP-1 inh -5.9, SUMO HTRF inh -4.3, NALP1 inh 0.9 and VIM-2 inhibitor -0.7.
Nc1ccccc1Oc1ncc(C(F)(F)F)cc1Cl was read as Mot1-301 SUMO 274.8*, FID counter -5.6, IMP-1 inh -2.1, SUMO HTRF inh -18.4, NALP1 inh -0.3 and VIM-2 inhibitor -7.0.
